Positions of bridges follow the written chain, without caps; N, C: chain ends. Non-standard residues stand in square brackets, D forms with d. Residues, ends and D or L forms follow the SMILES beside them. Tic = O=C(O)[C@@H]1Cc2ccccc2CN1; Aic = NC1(C(=O)O)Cc2ccccc2C1; Nle = CCCC[C@H](N)C(=O)O
What was measured:
Mu-type opioid receptor [1] = molecular target: Mu-type opioid receptor (Cavia porcellus, UniProt P97266); experiment: Inhibition of electrically evoked contractions in Guinea pig ileum; format: functional, tissue-based
Summary of the method: (§1)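 Isolated guinea pig ileum or mouse vas deferens, electrically stimulated; agonist IC50 taken as inhibition of evoked contractions from log dose–response curves. A [Leu5]enkephalin standard curve was run on each preparation and test IC50 values normalised to it. Antagonist Ke derived from IC50 ratio with and without a fixed antagonist concentration.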

Mu-type opioid receptor [2] = molecular target: T1, Mu-type opioid receptor (Rattus norvegicus, UniProt P33535); experiment: Inhibition of [3H]- ]DAMGO binding to mu receptor from rat brain membrane
Summary of the method: (§2)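 Displacement of 0.72 nM [3H]DAMGO from rat brain membranes; 2 h incubation at 0 °C. IC50 read from log dose–displacement curves; Ki calculated by Cheng–Prusoff equation using Kd 1.3 nM for [3H]DAMGO.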

[3] = molecular target: T2, Delta-type opioid receptor (Mus musculus, UniProt P32300); experiment: (§3) Inhibition of electrically evoked contractions in mouse vas deferens; format: functional
[4] = molecular target: T3, Delta-type opioid receptor (Rattus norvegicus, UniProt P33533); experiment: Inhibition of [3H]- ]DSLET binding to delta receptor from rat brain membrane
Summary of the method: (§4)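 Displacement of 0.78 nM [3H]DSLET from rat brain membrane preparations, incubated 2 h at 0 °C. IC50 from log dose–displacement curves, converted to Ki via Cheng–Prusoff with a [3H]DSLET Kd of 2.6 nM.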

[5] = molecular target: T3, Delta-type opioid receptor; experiment: Inhibition of [3H]- ]DSLET binding to Opioid receptor delta 1 from rat brain membrane; summary of the method: as §4
Mu-type opioid receptor [6] = molecular target: T1, Mu-type opioid receptor; experiment: (§5) Inhibition of [3H]- ]DAMGO binding to Opioid receptor mu 1 from rat brain membrane; summary of the method: as §2
[7] = molecular target: T2, Delta-type opioid receptor; experiment: as §3; format: functional; summary of the method: as §1; remark: listed apart in the source
Mu-type opioid receptor [8] = molecular target: T1, Mu-type opioid receptor; experiment: as §5; summary of the method: as §2; remark: listed apart in the source
[9] = molecular target: T3, Delta-type opioid receptor; experiment: Inhibition of [3H]- ]DSLET binding to opioid receptor delta from rat brain membrane; summary of the method: as §4
Mu-type opioid receptor [10] = molecular target: T1, Mu-type opioid receptor; experiment: Inhibition of [3H]- ]DAMGO binding to opioid receptor mu from rat brain membrane

Sequence of Mu-type opioid receptor (Cavia porcellus, UniProt P97266) (P97266 whole entry): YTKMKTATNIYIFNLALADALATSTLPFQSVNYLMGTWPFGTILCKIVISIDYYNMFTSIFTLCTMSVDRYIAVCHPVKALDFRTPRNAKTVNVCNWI
T1 sequence (P33535 whole entry): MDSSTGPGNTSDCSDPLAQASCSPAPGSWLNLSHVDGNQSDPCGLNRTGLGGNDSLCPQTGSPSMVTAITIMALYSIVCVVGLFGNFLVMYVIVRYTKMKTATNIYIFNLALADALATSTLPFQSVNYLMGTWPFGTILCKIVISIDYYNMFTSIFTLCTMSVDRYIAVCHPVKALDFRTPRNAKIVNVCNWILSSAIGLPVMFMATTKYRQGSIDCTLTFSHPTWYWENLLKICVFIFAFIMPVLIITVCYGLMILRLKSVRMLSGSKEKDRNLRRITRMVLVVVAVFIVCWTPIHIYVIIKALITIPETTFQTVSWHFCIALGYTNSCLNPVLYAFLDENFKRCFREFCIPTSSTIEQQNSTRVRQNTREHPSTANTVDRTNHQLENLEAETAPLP
T3 sequence (P33533 whole entry): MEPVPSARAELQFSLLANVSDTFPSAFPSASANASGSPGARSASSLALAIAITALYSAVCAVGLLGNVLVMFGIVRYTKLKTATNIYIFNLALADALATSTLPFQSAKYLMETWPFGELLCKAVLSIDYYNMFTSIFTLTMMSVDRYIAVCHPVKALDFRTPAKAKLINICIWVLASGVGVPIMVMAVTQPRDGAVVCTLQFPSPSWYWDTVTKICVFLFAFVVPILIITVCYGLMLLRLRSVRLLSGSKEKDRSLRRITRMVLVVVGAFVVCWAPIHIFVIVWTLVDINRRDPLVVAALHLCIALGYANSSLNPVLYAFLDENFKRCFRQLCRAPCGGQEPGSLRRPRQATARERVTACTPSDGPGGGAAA
T2 sequence (P32300 whole entry): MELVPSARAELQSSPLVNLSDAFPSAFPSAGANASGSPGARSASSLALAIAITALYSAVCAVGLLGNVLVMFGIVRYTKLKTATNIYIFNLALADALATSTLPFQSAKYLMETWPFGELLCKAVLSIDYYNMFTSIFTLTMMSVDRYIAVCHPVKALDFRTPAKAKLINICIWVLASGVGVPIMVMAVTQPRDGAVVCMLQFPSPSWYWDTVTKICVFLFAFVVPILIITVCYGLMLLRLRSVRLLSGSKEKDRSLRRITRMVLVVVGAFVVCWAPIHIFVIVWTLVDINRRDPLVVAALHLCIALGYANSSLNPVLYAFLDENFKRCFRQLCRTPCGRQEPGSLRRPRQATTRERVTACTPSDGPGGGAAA

## CC(C)[C@@H]1NC(=O)[C@@H](NC(=O)[C@H](Cc2ccccc2)NC(=O)[C@@H](C)NC(=O)[C@@H](N)Cc2ccc(O)cc2)CC(=O)NCCC[C@@H](C(N)=O)NC(=O)[C@H](C(C)C)NC1=O
Mu-type opioid receptor [1]
  IC50: 251 nM
Mu-type opioid receptor [2]
  Ki: 338 nM
[3]
  IC50: 90.5 nM
[4]
  Ki: 562 nM

## CC(C)[C@H](NC(=O)[C@@H]1CCC(=O)NCCCC[C@@H](NC(=O)[C@@H](N)Cc2ccc(O)cc2)C(=O)N[C@@H](Cc2ccccc2)C(=O)N1)C(=O)N[C@H](C(=O)NCC(N)=O)C(C)C
Mu-type opioid receptor [1]
  IC50: 102 nM
Mu-type opioid receptor [2]
  Ki: 17.5 nM
[3]
  IC50: 0.467 nM
[4]
  Ki: 3.66 nM

## CC(C)[C@H](NC(=O)[C@H](CC(=O)O)NC(=O)[C@@H](Cc1ccccc1)NC(=O)[C@@H](C)NC(=O)[C@@H](N)Cc1ccc(O)cc1)C(=O)N[C@H](C(=O)NCC(N)=O)C(C)C
Mu-type opioid receptor [1]
  IC50: 11900 nM
[5]
  Ki: 67.2 nM
Mu-type opioid receptor [6]
  Ki: 8650 nM

## CC(C)[C@@H]1NC(=O)[C@H](CC(=O)O)NC(=O)[C@H](Cc2ccccc2)NC(=O)[C@H](NC(=O)[C@@H](N)Cc2ccc(O)cc2)CCCCNC(=O)CC[C@@H](C(N)=O)NC(=O)[C@H](C(C)C)NC1=O
Mu-type opioid receptor [1]
  IC50: 380 nM
Mu-type opioid receptor [2]
  Ki: 891 nM
[3]
  IC50: 17.3 nM
[4]
  Ki: 248 nM

## CCCC[C@H](NC(=O)[C@H](CC(C)C)NC(=O)[C@H](Cc1cnc[nH]1)NC(=O)[C@H](Cc1ccccc1)NC(=O)[C@@H](CCCC)NC(=O)[C@@H](N)Cc1ccc(O)cc1)C(=O)N[C@@H](CC(=O)O)C(N)=O
Mu-type opioid receptor [1]
  IC50: 241 nM
[7]
  IC50: 0.712 nM
Mu-type opioid receptor [2]
  Ki: 117 nM
[4]
  Ki: 0.665 nM

## CC(C)[C@@H]1NC(=O)[C@@H](NC(=O)[C@H](Cc2ccccc2)NC(=O)CNC(=O)[C@@H](N)Cc2ccc(O)cc2)CCC(=O)NCCCC[C@@H](C(N)=O)NC(=O)[C@H](C(C)C)NC1=O (H-YGFEVVK-NH2; lactam 4-7)
Mu-type opioid receptor [1]
  IC50: 3880 nM
Mu-type opioid receptor [2]
  Ki: 955 nM
[3]
  IC50: 919 nM
[4]
  Ki: 724 nM

## CC(C)[C@H](NC(=O)[C@H](CC(=O)O)NC(=O)[C@H](Cc1ccccc1)NC(=O)[C@@H]1Cc2ccccc2CN1C(=O)[C@@H](N)Cc1ccc(O)cc1)C(=O)N[C@H](C(=O)NCC(N)=O)C(C)C (H-Y[Tic]FDVVG-NH2)
Mu-type opioid receptor [1]
  IC50: > 65000 nM
[5]
  Ki: 6.49 nM
[3]
  IC50: 22.8 nM
Mu-type opioid receptor [6]
  Ki: 9230 nM

## CCCC[C@H](NC(=O)[C@H](CC(C)C)NC(=O)[C@H](Cc1ccccc1)NC(=O)[C@H](Cc1ccccc1)NC(=O)[C@@H]1Cc2ccccc2CN1C(=O)[C@@H](N)Cc1ccc(O)cc1)C(=O)N[C@@H](CC(=O)O)C(N)=O (H-Y[Tic]FFL[Nle]D-NH2)
Mu-type opioid receptor [1]
  IC50: > 10000 nM
[5]
  Ki: 8.27 nM
[3]
  IC50: > 10000 nM
Mu-type opioid receptor [6]
  Ki: 4150 nM

## CC(C)[C@H](NC(=O)[C@H](CC(=O)O)NC(=O)C1(NC(=O)[C@@H](C)NC(=O)[C@@H](N)Cc2ccc(O)cc2)Cc2ccccc2C1)C(=O)N[C@H](C(=O)NCC(N)=O)C(C)C (H-Y[dA][Aic]DVVG-NH2)
Mu-type opioid receptor [1]
  IC50: 290 nM
[5]
  Ki: 4.96 nM
[3]
  IC50: 0.0803 nM
Mu-type opioid receptor [6]
  Ki: 207 nM

## CC(C)[C@H](NC(=O)[C@H](CC(=O)O)NC(=O)[C@@H]1Cc2ccccc2CN1C(=O)[C@@H](C)NC(=O)[C@@H](N)Cc1ccc(O)cc1)C(=O)N[C@H](C(=O)NCC(N)=O)C(C)C (H-Y[dA][Tic]DVVG-NH2)
Mu-type opioid receptor [1]
  IC50: 14500 nM
[3]
  IC50: 481 nM
Mu-type opioid receptor [6]
  Ki: 15200 nM
Mu-type opioid receptor [8]
  Ki: 4960 nM

## CC(C)[C@H](NC(=O)[C@H](CC(=O)O)NC(=O)C1(NC(=O)[C@@H](C)NC(=O)[C@@H](N)Cc2ccc(O)cc2)CCc2ccccc2C1)C(=O)N[C@H](C(=O)NCC(N)=O)C(C)C (stereo in doubt; 2)
Mu-type opioid receptor [1]
  IC50: 1820 nM
[5]
  Ki: 5.36 nM
[3]
  IC50: 0.115 nM
Mu-type opioid receptor [6]
  Ki: 671 nM

## CC(C)[C@H](NC(=O)[C@H](CC(=O)O)NC(=O)C1(NC(=O)[C@@H](C)NC(=O)[C@@H](N)Cc2ccc(O)cc2)CCc2ccccc2C1)C(=O)N[C@H](C(=O)NCC(N)=O)C(C)C (stereo in doubt; 3)
Mu-type opioid receptor [1]
  IC50: 1380 nM
[9]
  Ki: 6.52 nM
[3]
  IC50: 0.163 nM
Mu-type opioid receptor [10]
  Ki: 1410 nM

## CSCC[C@H](NC(=O)[C@H](CC(C)C)NC(=O)[C@H](Cc1cnc[nH]1)NC(=O)[C@H](Cc1ccccc1)NC(=O)[C@@H](CCSC)NC(=O)[C@@H](N)Cc1ccc(O)cc1)C(=O)N[C@@H](CC(=O)O)C(N)=O (stereo in doubt; 7) [DELTORPHIN A]
Mu-type opioid receptor [1]
  IC50: 4420 nM
Mu-type opioid receptor [2]
  Ki: 143 nM
[3]
  IC50: 98.3 nM
[4]
  Ki: 290 nM

## CSCC[C@H](NC(=O)[C@H](CC(C)C)NC(=O)[C@H](Cc1cnc[nH]1)NC(=O)[C@H](Cc1ccccc1)NC(=O)[C@@H](CCSC)NC(=O)[C@@H](N)Cc1ccc(O)cc1)C(=O)N[C@@H](CC(=O)O)C(N)=O (stereo in doubt; 12) [DELTORPHIN A]
Mu-type opioid receptor [1]
  IC50: 281 nM
Mu-type opioid receptor [2]
  Ki: 415 nM
[3]
  IC50: 0.695 nM
[4]
  Ki: 2.13 nM

## CC(C)[C@H](NC(=O)[C@H](CC(=O)O)NC(=O)[C@H](Cc1ccccc1)NC(=O)[C@@H](C)NC(=O)[C@@H](N)Cc1ccc(O)cc1)C(=O)N[C@H](C(=O)NCC(N)=O)C(C)C [DELTORPHIN C]
Mu-type opioid receptor [1]
  IC50: 854 nM
[9]
  Ki: 1.44 nM
Mu-type opioid receptor [10]
  Ki: 262 nM
